The results in this text go back to ChEMBL document CHEMBL4184245, “Multiple-step, one-pot synthesis of 2-substituted-3-phosphono-1-thia-4-aza-2-cyclohexene-5-carboxylates and their corresponding ethyl esters” (Bioorg Med Chem Lett, 2018).

As a reminder, the Papp A→B is how fast a substance crosses the layer from the apical side. Broadly, the Papp B→A is the apparent permeability from the basolateral to the apical side of a cell layer. By efflux ratio is commonly meant a quotient of directional permeabilities that is used to spot active efflux.

Data set [1] deals with RG2. In words: Induction of autophagy in rat RG2 cells assessed as optimum compound level causing increase in LC3-II level pre-incubated for 15 mins before bafilomycin-A1 addition and further incubated for 4 hrs by Western blotting method. The data set is classed as functional. In a few lines:
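Cells were tested at 1, 10 and 100 μM. The optimum concentration for autophagy stimulation was estimated from these few levels in preliminary single-series experiments.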
A general note: Immunoblotting shows a protein as a band on a membrane.

Data set [2] can be described thus: Apparent permeability of the compound across apical side to basolateral side in human Caco2 cells at 10 uM incubated for 2 hrs by LC-MS/MS method. Type of data set: ADME, cell-based. The conditions noted are these: Caco-2. In a few lines: (§1)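 Permeability was measured across Caco-2 epithelial monolayers.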
Background: Passage across Caco-2 layers is used to estimate intestinal permeability.

Data set [3] in a line: Apparent permeability of the compound across basolateral to apical side in human Caco2 cells at 10 uM incubated for 2 hrs by LC-MS/MS method. The conditions noted are these: Caco-2. Type of data set: ADME, cell-based. The method, boiled down: as §1
The test system of data set [4] is RG2. In words: Induction of autophagy in rat RG2 cells assessed as increase in LC3-II level at 10 uM pre-incubated for 15 mins before bafilomycin-A1 addition and further incubated for 4 hrs by Western blotting method. The data set is classed as functional, cell-based.
For data set [5], the system named is RG2. Description: Induction of autophagy in rat RG2 cells assessed as increase in LC3-II level at 100 uM pre-incubated for 15 mins before bafilomycin-A1 addition and further incubated for 4 hrs by Western blotting method. The data set is classed as functional, cell-based.
The nature of data set [6]: Efflux ratio in human Caco2 cells at 10 uM incubated for 2 hrs by LC-MS/MS method. The data set is classed as ADME, cell-based. Particulars: Caco-2.

The source made the active and inactive calls. The calls are words filed in the database; no cut-off is given here.

In the case of `CCOC(=O)[C@@H]1CSC(CC)=C(C(=O)O)N1`, the Activity with RG2 [1] is above 10 µM.
As to `CCCCCCC1=C(P(=O)(O)O)N[C@H](C(=O)OCC)CS1`, the Activity with RG2 [1] lay in the range of 1 to 10 µM. For the same molecule, the Papp A→B at 2 h, 10 µM in data set [2] is below 0.01 ×10⁻⁶ cm/s. Further, the Papp B→A at 2 h, 10 µM in data set [3] was below 0.01 ×10⁻⁶ cm/s.
With `O=C(O)C1=CSC[C@@H](C(=O)O)N1`, the result in the data set with RG2 [4] and with RG2 [5] was Active.
As to `CCCCC1=C(P(=O)(O)O)N[C@H](C(=O)OCC)CS1`, in data set [2], the Papp A→B at 2 h, 10 µM was below 0.01 ×10⁻⁶ cm/s. The basolateral-to-apical permeability (Papp B→A) at 2 h, 10 µM in data set [3] was below 0.01 ×10⁻⁶ cm/s.
For `CCCCCCC1=C(P(=O)(O)O)N[C@H](C(=O)O)CS1`, the Papp A→B at 2 h, 10 µM in data set [2] is below 0.01 ×10⁻⁶ cm/s. In addition, the Papp B→A at 2 h, 10 µM in data set [3] was below 0.01 ×10⁻⁶ cm/s.
Consider `CCCCC1=C(P(=O)(O)O)N[C@H](C(=O)O)CS1`, for which, in data set [2], the Papp A→B at 2 h, 10 µM was determined as 1.1 ×10⁻⁶ cm/s. For the same molecule, the apparent permeability from basolateral to apical (Papp B→A) at 2 h, 10 µM in data set [3] worked out at 0.35 ×10⁻⁶ cm/s. In addition, in data set [6], the efflux ratio at 2 h, 10 µM was determined as 0.33.
As for `CC(C)C1=C(P(=O)(O)O)N[C@H](C(=O)O)CS1`, in the data set on RG2 [4], the outcome was Active. In addition, the outcome with RG2 [5] was inactive.
Turning to `CCOC(=O)[C@@H]1CSC=C(C(=O)O)N1`, the apical-to-basolateral permeability (Papp A→B) at 2 h, 10 µM in data set [2] was below 0.01 ×10⁻⁶ cm/s. In data set [3], the Papp B→A at 2 h, 10 µM is below 0.01 ×10⁻⁶ cm/s.
